ChEMBL document CHEMBL1142517, “Discovery of an orally bioavailable small molecule inhibitor of prosurvival B-cell lymphoma 2 proteins” (J Med Chem, 2008)

Assays:
[1] = molecular target: Apoptosis regulator Bcl-2 (Homo sapiens, UniProt P10415); assay: Displacement of fluorescein labeled Bax peptide from Bcl2 by fluorescence polarization assay
[2] = Cytotoxicity against human NCI-H146 cells assessed as cell viability after 48 hrs in presence of 10% human serum; format: functional, cell-based; settings: NCI-H146, 48 h
How it was run: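 NCI-H146 SCLC cells maintained in RPMI 1640 with 10% FBS at 37 °C, 5% CO2. Treated for 48 h in medium with 10% human serum. Viability by CellTiter-Glo luminescence. Values from duplicate runs.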

[3] = Cmax in Sprague-Dawley rat at 5 mg/kg, po; format: ADME, organism-based; parameters: dose 5 mg/kg, route oral; settings: in vivo
How it was run: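 Rats (Sprague-Dawley) given 5 mg/kg by oral gavage in 10% DMSO/PEG-400, n = 3. Serial heparinized blood samples. Plasma drug level by LC-MS/MS after acetonitrile protein precipitation, quantified by linear regression of peak-area ratio to internal standard. Concentration–time data fitted multiexponentially.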

[4] = AUC in Sprague-Dawley rat at 5 mg/kg, po; format: ADME, organism-based; parameters: dose 5 mg/kg, route oral; settings: plasma
How it was run: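 Sprague-Dawley rats, single 5 mg/kg oral dose by gavage in 10% DMSO in PEG-400, n = 3. Heparinized blood taken before dosing and at set times. Plasma proteins precipitated with acetonitrile, then LC-MS/MS against spiked plasma standards with an internal standard. AUC by linear trapezoidal rule.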

[5] = Oral bioavailability in Sprague-Dawley rat at 5 mg/kg; format: ADME, organism-based; settings: in vivo
[6] = Ratio of AUC for Sprague-Dawley rat at 5 mg/kg, po to EC50 for human NCI-H146 cells in presence of 10% human serum; format: functional
How it was run: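 The cells were treated for 48 h in medium with 10% human serum, and viability was read by CellTiter-Glo luminescence.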

[7] = Cytotoxicity against IL3-dependent mouse FL5.12 cells overexpressing human Bcl2 assessed as cell viability after 24 hrs by MTS assay in absence of serum; format: functional, cell-based; settings: FL5.12, 24 h
How it was run: (§1)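 Mouse FL5.12 cells transfected with Bcl-XL or Bcl-2, deprived of IL-3 (no FBS or WEHI-3B conditioned medium) for 2 days. Then moved to serum-free gelatin medium (3.4 mg/mL bovine gelatin) with serially diluted compound for 24 h. Viability by MTS or CellTiter-Glo. Determinations in duplicate.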

[8] = Cytotoxicity against IL3-dependent mouse FL5.12 cells overexpressing human Bcl-XL assessed as cell viability after 24 hrs by MTS assay in absence of serum; format: functional, cell-based; settings: FL5.12, 24 h; how it was run: as §1
[9] = AUC in CD1 mouse at 50 mg/kg, po; format: ADME, organism-based; parameters: dose 50 mg/kg, route oral; settings: plasma
How it was run: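 CD-1 mice, single 50 mg/kg oral gavage in 2% DMSO/5% Tween-80/20% propylene glycol/73% D5W, n = 27. Groups of three euthanized by CO2 at set times and blood taken by cardiac puncture. Plasma by LC-MS/MS. AUC by linear trapezoidal rule.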

[10] = AUC in Beagle dog at 2.5 mg/kg, iv or po; format: ADME, organism-based, Canis lupus familiaris; parameters: dose 2.5 mg/kg, route oral; settings: plasma
How it was run: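 Beagle dogs, single 2.5 mg/kg dose in 10% DMSO in PEG-400, n = 3 per route. Intravenous dose given as a slow cephalic-vein bolus; oral dose by gavage followed by 10 mL water. Plasma by LC-MS/MS. AUC by linear trapezoidal rule.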

[11] = AUC in cynomolgus monkey at 2.5 mg/kg, po; format: ADME, organism-based, Macaca fascicularis; parameters: dose 2.5 mg/kg, route oral; settings: plasma
How it was run: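 Cynomolgus monkeys, single 2.5 mg/kg oral dose in 10% DMSO in PEG-400 by gastric intubation followed by 5 mL water, n = 3. Serial heparinized plasma assayed by LC-MS/MS. AUC by linear trapezoidal rule.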

[12] = Oral elimination half life in Sprague-Dawley rat; format: ADME, organism-based; settings: in vivo, read-out: beta t1/2 (converted)
[13] = Oral elimination half life in CD1 mouse; format: ADME, organism-based; settings: in vivo, read-out: beta t1/2 (converted)
[14] = Oral elimination half life in Beagle dog; format: ADME, organism-based, Canis lupus familiaris; settings: in vivo, read-out: beta t1/2 (converted)
[15] = Oral elimination half life in cynomolgus monkey; format: ADME, organism-based, Macaca fascicularis; settings: in vivo, read-out: beta t1/2 (converted)
[16] = Oral bioavailability in CD1 mouse; format: ADME, organism-based; settings: in vivo
[17] = Oral bioavailability in Beagle dog; format: ADME, organism-based, Canis lupus familiaris; settings: in vivo
[18] = Oral bioavailability in cynomolgus monkey; format: ADME, organism-based, Macaca fascicularis; settings: in vivo
[19] = Oral bioavailability in Sprague-Dawley rat; format: ADME, organism-based; settings: in vivo
[20] = tested on: NCI-H1963 (Homo sapiens); assay: Antitumor activity against human NCI-H1963 cells xenografted C.B-17 SCID-bg mouse assessed as inhibition of tumor growth at 100 mg/kg, po daily once for 21 days; settings: 504 h, read-out: TGI

Sequence of Apoptosis regulator Bcl-2 (P10415 whole entry): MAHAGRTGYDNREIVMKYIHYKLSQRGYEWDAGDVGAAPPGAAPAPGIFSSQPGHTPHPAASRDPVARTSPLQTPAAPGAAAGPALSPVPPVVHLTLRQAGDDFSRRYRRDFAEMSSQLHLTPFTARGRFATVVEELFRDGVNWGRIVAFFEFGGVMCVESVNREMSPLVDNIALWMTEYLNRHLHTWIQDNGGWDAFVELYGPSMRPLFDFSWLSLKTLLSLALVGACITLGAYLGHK

Compound	Ki [1] [nM]	EC50 [2] [nM]	AUC [4] [µM·h]	Ratio [6]	EC50 [7] [nM]	EC50 [8] [nM]	further results
O=C(NS(=O)(=O)c1ccc(NCCSc2ccccc2)c([N+](=O)[O-])c1)c1ccc(N2CCN(Cc3ccccc3-c3ccc(Cl)cc3)CC2)cc1	< 1	33000	10.4	0.32	–	–	Cmax [3]: 1150 nM; bioavailability [5]: 28%
CN(C)CC[C@H](CSc1ccccc1)Nc1ccc(S(=O)(=O)NC(=O)c2ccc(N3CCN(CC4=C(c5ccc(Cl)cc5)CCCCC4)CC3)cc2)cc1[N+](=O)[O-]	< 1	51.9	–	–	< 1	5	–
CN(C)CC[C@H](CSc1ccccc1)Nc1ccc(S(=O)(=O)NC(=O)c2ccc(N3CCN(Cc4ccccc4-c4ccc(Cl)cc4)CC3)cc2)cc1C#N	< 1	1930	2.19	1.1	49	225	–
CN(C)CC[C@H](CSc1ccccc1)Nc1ccc(S(=O)(=O)NC(=O)c2ccc(N3CCN(Cc4ccccc4-c4ccc(Cl)cc4)CC3)cc2)cc1	< 1	78700	–	–	2700	15000	–
CC1(C)CCC(c2ccc(Cl)cc2)=C(CN2CCN(c3ccc(C(=O)NS(=O)(=O)c4ccc(N[C@H](CCN5CCOCC5)CSc5ccccc5)c(S(=O)(=O)C(F)(F)F)c4)cc3)CC2)C1 [NAVITOCLAX]	–	86.7	6.26	–	5.9	4.2	bioavailability [5]: 20%; AUC [9]: 56.7 µM·h; AUC [10]: 27.8 µM·h; AUC [11]: 6.61 µM·h; half-life [12]: 4 h; half-life [13]: 4 h; half-life [14]: 4 h; half-life [15]: 4 h; bioavailability [16]: 20%; bioavailability [17]: 20%; bioavailability [18]: 20%; bioavailability [19]: 20%; inhibition in vivo at 100 mg/kg [20]: 100%
CN(C)CC[C@H](CSc1ccccc1)Nc1ccc(S(=O)(=O)NC(=O)c2ccc(N3CCN(Cc4ccccc4-c4ccc(Cl)cc4)CC3)cc2)cc1S(=O)(=O)C(F)(F)F	< 1	39.4	0.83	21	4.7	12	–
CN(C)CC[C@H](CSc1ccccc1)Nc1ccc(S(=O)(=O)NC(=O)c2ccc(N3CCN(Cc4ccccc4-c4ccc(Cl)cc4)CC3)cc2)cc1C(=O)C(F)(F)F	< 1	2010	1.25	0.62	55	329	–
CN(C)CC[C@H](CSc1ccccc1)Nc1ccc(S(=O)(=O)NC(=O)c2ccc(N3CCN(CC4=C(c5ccc(Cl)cc5)CCC(C)(C)C4)CC3)cc2)cc1[N+](=O)[O-]	< 1	98	–	–	0.6	0.9	–
CN(C)CC[C@H](CSc1ccccc1)Nc1ccc(S(=O)(=O)NC(=O)c2ccc(N3CCN(Cc4ccccc4-c4ccc(Cl)cc4)CC3)cc2)cc1OC(F)(F)F	< 1	5080	–	–	230	805	–
CN(C)CC[C@H](CSc1ccccc1)Nc1ccc(S(=O)(=O)NC(=O)c2ccc(N3CCN(Cc4ccccc4-c4ccc(Cl)cc4)CC3)cc2)cc1S(C)(=O)=O	< 1	3490	–	–	170	415	–
O=C(NS(=O)(=O)c1ccc(N[C@H](CCN2CCOCC2)CSc2ccccc2)c([N+](=O)[O-])c1)c1ccc(N2CCN(Cc3ccccc3-c3ccc(Cl)cc3)CC2)cc1	< 1	610	1.16	1.9	–	–	Cmax [3]: 200 nM; bioavailability [5]: 16%
CN(C)CC[C@H](CSc1ccccc1)Nc1ccc(S(=O)(=O)NC(=O)c2ccc(N3CCN(Cc4ccccc4-c4ccc(Cl)cc4)CC3)cc2)cc1C(F)(F)F	< 1	2460	4.41	1.8	42	122	Cmax [3]: 370 nM; bioavailability [5]: 24%
Cc1cc(S(=O)(=O)NC(=O)c2ccc(N3CCN(Cc4ccccc4-c4ccc(Cl)cc4)CC3)cc2)ccc1N[C@H](CCN(C)C)CSc1ccccc1	< 1	28800	–	–	673	–	–
CN(C)CC[C@H](CSc1ccccc1)Nc1ccc(S(=O)(=O)NC(=O)c2ccc(N3CCN(CC4=C(c5ccc(Cl)cc5)CCC4)CC3)cc2)cc1[N+](=O)[O-]	< 1	691	–	–	51	143	–
CN(C)CC[C@H](CSc1ccccc1)Nc1ccc(S(=O)(=O)NC(=O)c2ccc(N3CCN(Cc4ccccc4-c4ccc(Cl)cc4)CC3)cc2)cc1[N+](=O)[O-] [ABT 737]	–	87	0.28	–	7.7	30	bioavailability [5]: 6%
CN(C)CC[C@H](CSc1ccccc1)Nc1ccc(S(=O)(=O)NC(=O)c2ccc(N3CCN(C/C4=C(\c5ccc(Cl)cc5)CCCCCC4)CC3)cc2)cc1[N+](=O)[O-]	< 1	200	–	–	39	21	–
CN(C)CC[C@H](CSc1ccccc1)Nc1ccc(S(=O)(=O)NC(=O)c2ccc(N3CCN(CC4=C(c5ccc(Cl)cc5)CCOC4)CC3)cc2)cc1[N+](=O)[O-]	2.4	266	–	–	33	55	–
CN(C)CC[C@H](CSc1ccccc1)Nc1ccc(S(=O)(=O)NC(=O)c2ccc(N3CCN(CC4=C(c5ccc(Cl)cc5)CCCC4)CC3)cc2)cc1[N+](=O)[O-]	< 1	25.7	0.65	25.3	11	29	–
O=C(NS(=O)(=O)c1ccc(N[C@H](CCN2CCOCC2)CSc2ccccc2)c(S(=O)(=O)C(F)(F)F)c1)c1ccc(N2CCN(CC3=C(c4ccc(Cl)cc4)CCCC3)CC2)cc1	< 1	58.9	3.87	65.7	1.1	0.7	AUC [9]: 25.2 µM·h; AUC [10]: 3.8 µM·h; AUC [11]: 1.9 µM·h
